PMC8324087 (Angewandte Chemie (International ed. in English), 2021)
Where two headings read alike, the source gives them in different places. One block for each compound: values may come before it.

What was measured:
FGFR2 [1] = molecular target: T1, FGFR2 (Homo sapiens, UniProt P21802); assay: Z'-LYTE kinase assay; format: biochemical
Target sequence in this assay (P21802 22-821): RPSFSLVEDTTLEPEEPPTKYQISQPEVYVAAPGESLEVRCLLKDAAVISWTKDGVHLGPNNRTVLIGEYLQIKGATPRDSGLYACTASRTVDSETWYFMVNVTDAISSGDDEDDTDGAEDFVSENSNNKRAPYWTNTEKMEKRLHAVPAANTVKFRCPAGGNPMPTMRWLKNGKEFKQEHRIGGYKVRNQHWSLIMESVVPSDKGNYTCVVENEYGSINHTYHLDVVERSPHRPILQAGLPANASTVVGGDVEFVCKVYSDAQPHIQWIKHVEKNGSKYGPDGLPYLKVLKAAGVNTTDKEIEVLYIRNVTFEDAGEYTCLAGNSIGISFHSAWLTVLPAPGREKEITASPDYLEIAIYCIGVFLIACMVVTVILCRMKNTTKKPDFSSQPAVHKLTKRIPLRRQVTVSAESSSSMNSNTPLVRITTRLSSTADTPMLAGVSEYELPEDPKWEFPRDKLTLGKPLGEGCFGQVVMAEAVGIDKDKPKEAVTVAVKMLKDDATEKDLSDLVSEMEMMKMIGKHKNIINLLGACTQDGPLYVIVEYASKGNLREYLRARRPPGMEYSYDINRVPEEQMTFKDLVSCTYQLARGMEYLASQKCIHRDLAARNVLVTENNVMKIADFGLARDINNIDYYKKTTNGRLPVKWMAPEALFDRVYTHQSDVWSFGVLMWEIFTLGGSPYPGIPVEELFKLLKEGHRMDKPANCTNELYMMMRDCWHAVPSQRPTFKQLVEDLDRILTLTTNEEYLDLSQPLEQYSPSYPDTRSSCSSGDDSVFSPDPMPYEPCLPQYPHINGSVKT

FGFR2 [2] = molecular target: T1, FGFR2; assay: Immunoblot analysis of FGFR2 degradation in KATO III cells; format: cell-based
How it was run: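 FGFR2-amplified KATO III cells exposed to test compound at 1 µM for 24h, across a concentration series for 6h, over a time course, or for 4h beside a negative-control analogue. For rescue, cells were pretreated 2h with BGJ398, a VHL ligand, bortezomib or MLN4924, then given test compound for 4h. Full-length FGFR2 was detected by immunoblot.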
Target sequence in this assay (P21802 430-767 limits assumed): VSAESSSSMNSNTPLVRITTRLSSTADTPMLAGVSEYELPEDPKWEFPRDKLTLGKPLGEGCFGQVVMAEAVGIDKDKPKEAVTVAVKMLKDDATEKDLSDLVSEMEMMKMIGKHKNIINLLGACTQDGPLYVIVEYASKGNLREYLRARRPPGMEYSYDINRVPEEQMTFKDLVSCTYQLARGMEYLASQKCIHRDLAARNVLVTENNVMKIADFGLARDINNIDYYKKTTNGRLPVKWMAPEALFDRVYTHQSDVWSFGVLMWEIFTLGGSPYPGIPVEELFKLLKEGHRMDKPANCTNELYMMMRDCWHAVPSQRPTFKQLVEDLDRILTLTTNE

CCLP-FP cells = assay: CellTiter-Glo anti-proliferation, CCLP-FP cells; format: cell-based; conditions: read-out: anti-proliferative IC50, engineered FGFR2 fusion CCLP-FP cells, 3d
How it was run: (§1)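 Cell viability read by CellTiter-Glo after test compound exposure: 3d for CCLP-FP (CCLP-1 with ectopic FGFR2-PHGDH fusion) and CCLP1 (FGFR1 overexpression), 10d for ICC13–7 (endogenous FGFR2-OPTN fusion); anti-proliferative IC50 derived; mean ± SEM, n = 3.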

FGFR1 = FGFR1 (Homo sapiens, UniProt P11362); assay: Immunoblot analysis of FGFR1 degradation in CCLP1 cells; format: cell-based
[3] = Pharmacokinetics study in mice; format: in vivo
How it was run: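 Mice received a single dose of test compound by intravenous injection (1 mg/kg), intraperitoneal injection (3 mg/kg) or oral administration (10 mg/kg) for pharmacokinetic profiling.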

FGFR4 = FGFR4 (Homo sapiens, UniProt P22455); assay: Immunoblot analysis of FGFR4 in JHH7 cells; format: cell-based; conditions: 16h
FGFR2-PHGDH fusion = FGFR2-PHGDH fusion (Homo sapiens, UniProt O43175+P21802); assay: Immunoblot analysis of FGFR2-PHGDH fusion in CCLP-1-FP cells; format: cell-based; conditions: 100 nM and 1 µM, 24h
How it was run: (§2)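 Immunoblot for FGFR2 fusion protein after 24 h exposure to test compound. FGFR2-PHGDH fusion is ectopically expressed in CCLP-1 cells (CCLP-1-FP); FGFR2-OPTN is endogenous in ICC13–7 cells. Both fusions carry nearly the full FGFR2 coding sequence (extracellular, transmembrane and kinase domains) fused in-frame to dimerization-domain partners.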

FGFR2-OPTN fusion = FGFR2-OPTN fusion (Homo sapiens, UniProt P21802+Q96CV9); assay: Immunoblot analysis of FGFR2-OPTN fusion in ICC13–7 cells; format: cell-based; conditions: 100 nM and 1 µM, 24h
How it was run: as §2

Kelly cells = assay: Quantitative mass spectrometry-based proteomics in Kelly cells; format: cell-based; conditions: 5h treatment, 1 µM
How it was run: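 Kelly cells, which express both FGFR1 and FGFR2, given test compound at 1 µM for 5h. Quantitative mass spectrometry-based proteomics gave relative abundance of proteins across the proteome.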

FGFR2-PHGDH = FGFR2-PHGDH (Homo sapiens, UniProt O43175+P21802); assay: In vivo pharmacodynamics, CCLP1-FGFR2-PHGDH xenograft model; set-up: species or system mice; conditions: 20 or 40 mg/kg, IP QD for 6d; tumors isolated 4h after last dose
How it was run: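 Mice bearing CCLP1-FGFR2-PHGDH xenografts began dosing once tumours reached ~200 mm3. Test compound was given at 20 or 40 mg/kg IP once daily for 6 d to assess in vivo degradation and signaling.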

[4] = system: phosphorylation of FRS2 or ERK; assay: Immunoblot of downstream FGFR2 signaling; format: cell-based; conditions: CCLP1-FP cells, 50 nM, 4 or 8 hours
How it was run: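 CCLP1 cells ectopically expressing the FGFR2-PHGDH fusion were exposed to test compound at 50 nM for 4 or 8 hours. Lysates were immunoblotted for the fusion protein and for signaling markers.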

ICC13–7 cells = assay: CellTiter-Glo anti-proliferation, ICC13–7 cells; format: cell-based; conditions: read-out: anti-proliferative IC50, FGFR2 fusion-positive ICC13–7 cells, 10d
How it was run: as §1

CCLP1 cells = assay: CellTiter-Glo anti-proliferation, CCLP1 cells; format: cell-based; conditions: read-out: anti-proliferative IC50, FGFR1 overexpressing CCLP1 cells, 3d
How it was run: as §1

all FGFR isoforms = assay: Biochemical inhibition of FGFR isoforms; conditions: Table S1
How it was run: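 FGFR isoform IC50s measured by Z'-LYTE kinase assay, run as an outsourced service.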

FGFR3 = FGFR3 (Homo sapiens, UniProt P22607); assay: Immunoblot analysis of FGFR3 in JHH7 cells; format: cell-based; conditions: 16h
[5] = read-out: FGFR2 IC50, BGJ398-VHL based degraders

Sequence of FGFR1 (P11362 22-822): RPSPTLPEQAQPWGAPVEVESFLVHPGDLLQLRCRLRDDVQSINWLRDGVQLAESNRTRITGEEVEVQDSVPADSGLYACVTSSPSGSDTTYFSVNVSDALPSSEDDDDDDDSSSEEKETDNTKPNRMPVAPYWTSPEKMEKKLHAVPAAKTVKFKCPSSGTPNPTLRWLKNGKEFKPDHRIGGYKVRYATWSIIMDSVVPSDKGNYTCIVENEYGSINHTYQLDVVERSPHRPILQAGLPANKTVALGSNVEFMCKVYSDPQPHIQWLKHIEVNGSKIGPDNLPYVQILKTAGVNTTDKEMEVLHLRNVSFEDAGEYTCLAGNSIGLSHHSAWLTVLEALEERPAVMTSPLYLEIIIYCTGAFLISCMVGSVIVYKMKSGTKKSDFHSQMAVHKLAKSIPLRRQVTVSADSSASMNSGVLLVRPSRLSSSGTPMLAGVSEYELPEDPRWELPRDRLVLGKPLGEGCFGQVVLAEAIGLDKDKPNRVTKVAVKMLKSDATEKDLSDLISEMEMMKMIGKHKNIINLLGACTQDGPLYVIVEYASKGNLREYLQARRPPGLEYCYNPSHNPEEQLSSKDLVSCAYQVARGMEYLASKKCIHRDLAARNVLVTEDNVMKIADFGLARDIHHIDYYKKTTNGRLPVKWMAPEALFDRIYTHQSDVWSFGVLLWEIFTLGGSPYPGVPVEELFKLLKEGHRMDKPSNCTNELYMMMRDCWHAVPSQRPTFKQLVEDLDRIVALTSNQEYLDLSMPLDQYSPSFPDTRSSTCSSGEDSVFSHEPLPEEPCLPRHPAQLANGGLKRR
Sequence of FGFR2-PHGDH (P21802 458-767 limits assumed, one chain of several): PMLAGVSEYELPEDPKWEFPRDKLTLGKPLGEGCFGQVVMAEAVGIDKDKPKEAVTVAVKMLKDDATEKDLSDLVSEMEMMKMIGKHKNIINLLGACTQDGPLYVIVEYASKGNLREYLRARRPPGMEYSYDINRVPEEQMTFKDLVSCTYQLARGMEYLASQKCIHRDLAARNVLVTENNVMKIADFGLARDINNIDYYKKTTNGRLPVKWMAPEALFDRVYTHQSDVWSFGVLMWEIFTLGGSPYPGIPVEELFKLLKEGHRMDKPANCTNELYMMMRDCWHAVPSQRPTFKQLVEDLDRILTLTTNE
Sequence of FGFR3 (P22607 23-806): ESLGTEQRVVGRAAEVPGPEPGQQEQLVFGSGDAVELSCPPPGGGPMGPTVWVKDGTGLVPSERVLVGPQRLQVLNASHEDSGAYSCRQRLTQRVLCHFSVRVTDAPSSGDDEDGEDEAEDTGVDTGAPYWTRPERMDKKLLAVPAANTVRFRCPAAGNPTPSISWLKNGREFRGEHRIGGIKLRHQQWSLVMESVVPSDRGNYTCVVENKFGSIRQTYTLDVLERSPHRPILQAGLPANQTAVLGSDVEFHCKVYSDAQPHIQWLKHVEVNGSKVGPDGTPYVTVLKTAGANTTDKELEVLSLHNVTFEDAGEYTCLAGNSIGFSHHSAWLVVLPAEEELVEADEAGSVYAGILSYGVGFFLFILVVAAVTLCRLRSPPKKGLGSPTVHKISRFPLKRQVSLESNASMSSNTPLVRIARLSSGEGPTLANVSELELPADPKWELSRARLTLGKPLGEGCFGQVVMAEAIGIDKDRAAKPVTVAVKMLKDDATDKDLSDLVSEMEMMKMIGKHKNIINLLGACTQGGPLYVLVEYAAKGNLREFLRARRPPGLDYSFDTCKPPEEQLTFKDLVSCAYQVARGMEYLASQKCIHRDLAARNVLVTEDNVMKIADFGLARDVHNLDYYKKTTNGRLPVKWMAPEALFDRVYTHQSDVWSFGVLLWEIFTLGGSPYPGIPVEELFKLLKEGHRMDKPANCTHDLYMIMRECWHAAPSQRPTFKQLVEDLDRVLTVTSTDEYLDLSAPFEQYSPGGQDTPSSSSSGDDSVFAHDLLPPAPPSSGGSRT
Sequence of FGFR4 (P22455 22-802): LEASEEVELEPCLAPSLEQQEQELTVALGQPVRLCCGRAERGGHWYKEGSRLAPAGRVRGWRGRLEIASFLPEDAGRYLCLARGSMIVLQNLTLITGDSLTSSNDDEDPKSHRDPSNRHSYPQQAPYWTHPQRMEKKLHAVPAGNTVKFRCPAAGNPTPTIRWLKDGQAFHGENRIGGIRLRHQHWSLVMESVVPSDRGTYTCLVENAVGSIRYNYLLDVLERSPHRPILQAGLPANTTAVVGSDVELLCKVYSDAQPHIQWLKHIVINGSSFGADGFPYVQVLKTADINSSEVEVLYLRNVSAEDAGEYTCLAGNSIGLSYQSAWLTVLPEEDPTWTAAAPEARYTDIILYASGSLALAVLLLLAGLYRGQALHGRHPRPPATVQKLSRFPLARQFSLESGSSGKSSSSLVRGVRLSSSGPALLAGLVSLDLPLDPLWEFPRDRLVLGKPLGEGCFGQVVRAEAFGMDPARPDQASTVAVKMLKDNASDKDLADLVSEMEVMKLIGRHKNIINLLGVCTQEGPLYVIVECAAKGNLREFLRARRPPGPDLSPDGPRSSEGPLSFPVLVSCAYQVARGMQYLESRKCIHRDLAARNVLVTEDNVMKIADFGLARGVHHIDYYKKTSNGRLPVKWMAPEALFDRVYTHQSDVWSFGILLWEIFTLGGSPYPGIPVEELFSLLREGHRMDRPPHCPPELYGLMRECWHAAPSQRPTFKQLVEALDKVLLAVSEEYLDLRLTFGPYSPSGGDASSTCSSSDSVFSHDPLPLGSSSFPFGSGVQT
Sequence of FGFR2-OPTN fusion (P21802 431-767 limits assumed, one chain of several): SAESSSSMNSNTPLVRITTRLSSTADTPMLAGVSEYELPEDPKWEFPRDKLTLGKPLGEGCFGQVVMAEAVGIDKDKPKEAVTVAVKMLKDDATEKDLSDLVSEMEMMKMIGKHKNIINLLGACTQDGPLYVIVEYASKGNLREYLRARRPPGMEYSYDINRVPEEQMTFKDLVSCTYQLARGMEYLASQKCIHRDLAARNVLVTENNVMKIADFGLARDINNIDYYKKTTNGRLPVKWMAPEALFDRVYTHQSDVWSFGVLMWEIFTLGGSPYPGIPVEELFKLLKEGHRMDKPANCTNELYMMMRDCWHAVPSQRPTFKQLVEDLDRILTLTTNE
Sequence of FGFR2-PHGDH fusion (P21802 431-767 limits assumed, one chain of several): as above

IC50 (FGFR2 [1]; [5]): 30 nM
SMILES: COc1cc(OC)c(Cl)c(NC(=O)N(C)c2cc(Nc3ccc(N4CCN(CCC(=O)N[C@H](C(=O)N5C[C@H](O)C[C@H]5C(=O)N[C@@H](C)c5ccc(-c6scnc6C)cc5)C(C)(C)C)CC4)cc3)ncn2)c1Cl [NJH-05–166]

IC50 (FGFR2 [1]; [5]): 16 nM
SMILES: COc1cc(OC)c(Cl)c(NC(=O)N(C)c2cc(Nc3ccc(N4CCN(CCCCCC(=O)N[C@H](C(=O)N5C[C@H](O)C[C@H]5C(=O)N[C@@H](C)c5ccc(-c6scnc6C)cc5)C(C)(C)C)CC4)cc3)ncn2)c1Cl [NJH-05-123]

IC50 (FGFR2 [1]; read-out: FGFR2 IC50, BGJ398-IMiDs based degraders): 33 nM
SMILES: COc1cc(OC)c(Cl)c(NC(=O)N(C)c2cc(Nc3ccc(N4CCN(CC(=O)NCCCCCOc5cccc6c5C(=O)N(C5CCC(=O)NC5=O)C6=O)CC4)cc3)ncn2)c1Cl (stereo not drawn) [DGY-09-073]

IC50 (FGFR2 [1]; [5]): 59 nM
SMILES: COc1cc(OC)c(Cl)c(NC(=O)N(C)c2cc(Nc3ccc(N4CCN(CC(=O)NCCCCCOc5cc(-c6scnc6C)ccc5[C@H](C)NC(=O)[C@@H]5C[C@@H](O)CN5C(=O)[C@@H](NC(C)=O)C(C)(C)C)CC4)cc3)ncn2)c1Cl [DGY-11-123]

IC50 (FGFR2 [1]; [5]): 33 nM
SMILES: COc1cc(OC)c(Cl)c(NC(=O)N(C)c2cc(Nc3ccc(N4CCN(C(=O)NCCOCCC(=O)NC(C(=O)N5CC(O)CC5C(=O)NC(C)c5ccc(-c6scnc6C)cc5)C(C)(C)C)CC4)cc3)ncn2)c1Cl (stereo not drawn) [NJH-05-044]

IC50 (FGFR2 [1]; [5]): 30 nM
SMILES: COc1cc(OC)c(Cl)c(NC(=O)N(C)c2cc(Nc3ccc(N4CCN(CC(=O)NCCC(=O)N[C@H](C(=O)N5C[C@H](O)C[C@H]5C(=O)N[C@@H](C)c5ccc(-c6scnc6C)cc5)C(C)(C)C)CC4)cc3)ncn2)c1Cl [NJH-05-043]

IC50 (FGFR2 [1]; [5]): 43 nM
SMILES: COc1cc(OC)c(Cl)c(NC(=O)N(C)c2cc(Nc3ccc(N4CCN(CC(=O)NCCCCCSC(C)(C)C(NC(C)=O)C(=O)N5CC(O)CC5C(=O)NC(C)c5ccc(-c6scnc6C)cc5)CC4)cc3)ncn2)c1Cl (stereo not drawn) [DGY-11-122]

IC50 (FGFR2 [1]; [5]): 10 nM
SMILES: COc1cc(OC)c(Cl)c(NC(=O)N(C)c2cc(Nc3ccc(N4CCN(CCCC(=O)N[C@H](C(=O)N5C[C@H](O)C[C@H]5C(=O)N[C@@H](C)c5ccc(-c6scnc6C)cc5)C(C)(C)C)CC4)cc3)ncn2)c1Cl [NJH-05–132]

Rescue of DGY-09-192 induced FGFR2 degradation by pretreatment (FGFR2 [2]; 2h pretreatment then DGY-09-192 for 4h): rescued FGFR2 degradation
SMILES: CCN1CCN(c2ccc(Nc3cc(N(C)C(=O)Nc4c(Cl)c(OC)cc(OC)c4Cl)ncn3)cc2)CC1 [BGJ398, reference compound]

IC50 (FGFR2 [1]; [5]): 34 nM | Dmax of FGFR1 degradation (FGFR1; 16h): 85% | DC50 (FGFR1; read-out: DC50 of FGFR1 degradation, 16h): 4.35 nM | AUClast ([3]; ip 3 mg/kg): 7.33 µM·h | CL ([3]; ip 3 mg/kg): 6.84 mL/min/kg | Cmax ([3]; ip 3 mg/kg): 1490 nM | T1/2 ([3]; ip 3 mg/kg): 4.25 h | Tmax ([3]; ip 3 mg/kg): 1.33 h | AUClast ([3]; iv 1 mg/kg): 2.94 µM·h | CL ([3]; iv 1 mg/kg): 5.58 mL/min/kg | Cmax ([3]; iv 1 mg/kg): 1600 nM | T1/2 ([3]; iv 1 mg/kg): 5.45 h | Tmax ([3]; iv 1 mg/kg): 0.08 h | Vss ([3]; iv 1 mg/kg): 1.41 L/kg | oral bioavailability ([3]; oral 10 mg/kg): negligible | AUClast ([3]; po 10 mg/kg): 0.07 µM·h | CL ([3]; po 10 mg/kg): 1550.77 mL/min/kg | Cmax ([3]; po 10 mg/kg): 10 nM | Fpo ([3]; po 10 mg/kg): 0.2 | T1/2 ([3]; po 10 mg/kg): 5.10 h | Tmax ([3]; po 10 mg/kg): 1.67 h | clearance ([3]; via IV and IP administration): low clearance | half-life (T1/2) ([3]; via IV and IP administration): 5 h | Effect on FGFR4 protein levels (FGFR4): minimal effects | Degradation of FGFR2-PHGDH fusion protein (FGFR2-PHGDH fusion): dose-dependent degradation | Degradation of FGFR2-OPTN fusion protein (FGFR2-OPTN fusion): dose-dependent degradation | Concentration at which hook effect is observed (FGFR2 [2]; 6h dose titration): above 5 µM | Dmax of FGFR2 degradation (FGFR2 [2]; 6h treatment): 74% | Degradation of full length FGFR2 protein (FGFR2 [2]; 24h treatment at 1 µM): most potent degradation | Time to significant FGFR2 degradation (FGFR2 [2]; time course): ≤ 4 h | FGFR2-PHGDH protein levels in tumor (FGFR2-PHGDH): reduction | phosphorylation of downstream markers FRS2 and ERK1/2 in tumor (FGFR2-PHGDH): reduction | Effect on FGFR3 protein levels (FGFR3): minimal effects
SMILES: COc1cc(OC)c(Cl)c(NC(=O)N(C)c2cc(Nc3ccc(N4CCN(CC(=O)N[C@H](C(=O)N5C[C@H](O)C[C@H]5C(=O)N[C@@H](C)c5ccc(-c6scnc6C)cc5)C(C)(C)C)CC4)cc3)ncn2)c1Cl [DGY-09-192]
IC50 (CCLP-FP cells): 8 nM | Proteome-wide degradation selectivity (Kelly cells): high selectivity for FGFR1 and FGFR2 with PDE6D as an off-target | Suppression of downstream FGFR2 signaling (phosphorylation of FRS2 or ERK) [4]: durably suppressed | IC50 (ICC13–7 cells): 40 nM | IC50 (CCLP1 cells): 17 nM | Inhibition of FGFR isoforms (all FGFR isoforms): equally potent inhibitor for all FGFR isoforms
